The values that follow come from ChEMBL document CHEMBL1135824, “Interaction of designed sulfated flavanoids with antithrombin: lessons on the design of organic activators” (J Med Chem, 2002).

Data set [1] in a line: Observed dissociation constant of interaction with plasma antithrombin at 25 degree Celsius in 20 mM sodium phosphate buffer at a pH 6.0. The class given is ADME, cell-free. The method in brief:
(§1)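 Human plasma antithrombin (1 µM) with TNS (5 µM) was titrated with the sulfated flavanoid. Buffer was 20 mM sodium phosphate, 0.1 mM EDTA, 0.1% PEG 8000, at pH 6.0 (I 0.025) or 7.4 (I 0.035). Fluorescence decrease was read at 432 nm (excitation 330 nm). KD came from fitting to a quadratic equilibrium binding equation.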

Data set [2] is described as follows: Observed dissociation constant of interaction with plasma antithrombin at 25 degree Celsius in 20 mM sodium phosphate buffer at a pH 7.4. Format: ADME, cell-free. The gist of the method: as §1
Data set [3] can be described thus: Non ionic interaction with plasma antithrombin at 25 degree Celsius in 20 mM sodium phosphate buffer at a pH 7.4. The class given is ADME, cell-free.
A short description of data set [4]: Non ionic interaction with plasma antithrombin at 25 degree Celsius in 20 mM sodium phosphate buffer at a pH 6.0. The class given is ADME, cell-free.
The target in data set [5] is Coagulation factor X (Homo sapiens) (UniProt P00742). In words: Second order rate constant for antithrombin inhibition of factor Xa in the presence of activator determined.
Sequence of Coagulation factor X (Homo sapiens) (P00742 41-179 limits assumed): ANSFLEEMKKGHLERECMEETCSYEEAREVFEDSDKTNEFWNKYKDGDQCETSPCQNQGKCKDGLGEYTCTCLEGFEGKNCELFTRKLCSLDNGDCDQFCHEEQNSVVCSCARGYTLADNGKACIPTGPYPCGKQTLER
Sequence of Coagulation factor X (Homo sapiens) (P00742 235-488 limits assumed): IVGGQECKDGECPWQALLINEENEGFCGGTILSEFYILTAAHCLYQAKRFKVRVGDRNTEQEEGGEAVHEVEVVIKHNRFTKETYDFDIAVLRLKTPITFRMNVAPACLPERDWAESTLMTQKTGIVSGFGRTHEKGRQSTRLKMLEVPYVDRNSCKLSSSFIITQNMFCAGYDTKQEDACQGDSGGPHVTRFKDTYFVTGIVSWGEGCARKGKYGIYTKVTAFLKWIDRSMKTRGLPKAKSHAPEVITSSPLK
The nature of data set [6]: Dissociation constant of CS-Antithrombin interaction at 25 degree Celsius 20 mM sodium phosphate buffer at pH 6.0 at 20 uM. Format: functional. The method in brief: (§2)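 Competitive titration of CS into plasma antithrombin–TNS complex with tetrasaccharide EFGH″ held at a fixed level, much above antithrombin. Competitor levels spanned 0.67–6.7 × its own antithrombin KD. Run at 25 °C in 20 mM sodium phosphate, 0.1 mM EDTA, 0.1% PEG 8000, pH 6.0, I 0.025. Read-out was the decrease in TNS fluorescence with rising CS. Antithrombin was freshly diluted from pH 7.4 stock.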

Data set [7] is described as follows: Effect (0 uM) on second-order rate constant that accelerated inhibition of factor Xa by antithrombin-CS (50 uM)complex.
A short description of data set [8]: Dissociation constant of CS-Antithrombin interaction at 25 degree Celsius 20 mM sodium phosphate buffer at pH 6.0 at 0 uM. The class given is functional.
Data set [9] can be described thus: Effect (1 uM) on observed rate constant that accelerated inhibition of factor Xa by antithrombin-CS (0 uM) complex.
A short description of data set [10]: Effect (2 uM)on second-order rate constant that accelerated inhibition of factor Xa by antithrombin-CS (0 uM) complex.
Data set [11] is described as follows: Dissociation constant of CS-Antithrombin interaction at 25 degree Celsius 20 mM sodium phosphate buffer at pH 6.0 at 10 uM. The class given is functional. The method in brief:
as §2

Data set [12] can be described thus: Effect (2 uM)on second-order rate constant that accelerated inhibition of factor Xa by antithrombin-CS (50 uM)complex.
Data set [13] is described as follows: Effect (4 uM) on second-order rate constant that accelerated inhibition of factor Xa by antithrombin-CS (0 uM) complex.
The nature of data set [14]: Effect (4 uM) on second-order rate constant that accelerated inhibition of factor Xa by antithrombin-CS (50 uM)complex.
The nature of data set [15]: Effect (1 uM) on second-order rate constant that accelerated inhibition of factor Xa by antithrombin-CS (50 uM)complex.
Data set [16] in a line: Dissociation constant of CS-Antithrombin interaction at 25 degree Celsius 20 mM sodium phosphate buffer at pH 6.0 at 3.0 uM. The class given is functional. The method in brief:
as §2

A short description of data set [17]: Dissociation constant of CS-Antithrombin interaction at 25 degree Celsius 20 mM sodium phosphate buffer at pH 6.0 at 4.5 uM. Format: functional. The method in brief:
as §2

Data set [18] in a line: Dissociation constant of CS-Antithrombin interaction at 25 degree Celsius 20 mM sodium phosphate buffer at pH 6.0 at 30 uM. The class given is functional. The gist of the method:
as §2

Data set [19] can be described thus: Second order rate constant for antithrombin inhibition of factor Xa in the presence of activator determined.

As to `O=S(=O)(O)Oc1cc2c(c(OS(=O)(=O)O)c1)C[C@H](OS(=O)(=O)O)[C@@H](c1ccc(OS(=O)(=O)O)c(OS(=O)(=O)O)c1)O2`, the Kd (as a rule, a measure of binding affinity in units of concentration) in data set [1] turned out to be 3.5 µM; in [2], 17.9 µM; in [3] it was 2200 µM; in data set [4], 1000 µM. In addition, the K ACT in data set [5] was 6750 M⁻¹ s⁻¹.

For `CO[C@H]1O[C@H](COS(=O)(=O)O)[C@@H](O[C@H]2O[C@@H](C(=O)O)[C@@H](O[C@H]3O[C@H](COS(=O)(=O)O)[C@@H](O[C@H]4O[C@H](C(=O)O)C[C@H](O)[C@H]4O)[C@H](OS(=O)(=O)O)[C@H]3NS(=O)(=O)O)[C@H](O)[C@H]2OS(=O)(=O)O)[C@H](OS(=O)(=O)O)[C@H]1OS(=O)(=O)O`, the KCS, APP in data set [6] is 3.2 µM; in data set [8] it was 3.5 µM; in data set [11], 3.1 µM; in [16], 4.8 µM; in data set [17], 3.5 µM; in data set [18] it was 2.1 µM. For the same compound, the second-order rate constant in [7] stood at 2000 M⁻¹ s⁻¹; in [9], 2400 M⁻¹ s⁻¹; in data set [10] it was 3200 M⁻¹ s⁻¹; in data set [12] it was 4700 M⁻¹ s⁻¹; in data set [13], 6400 M⁻¹ s⁻¹; in [14], 7400 M⁻¹ s⁻¹. Moreover, the second-order rate constant in data set [15] stood at 4300 M⁻¹ s⁻¹.

Take `O=S(=O)(O)Oc1cc2c(c(OS(=O)(=O)O)c1)C[C@@H](OS(=O)(=O)O)[C@@H](c1ccc(OS(=O)(=O)O)c(OS(=O)(=O)O)c1)O2`: the dissociation constant Kd was found to be 10.7 µM in data set [1], 32.3 µM in data set [2], 1100 µM in data set [3] and 380 µM in data set [4]. The K ACT in data set [5] was found to be 3380 M⁻¹ s⁻¹.

Take `O=S(=O)(O)Oc1cc2c(c(OS(=O)(=O)O)c1)C[C@@H](OS(=O)(=O)O)[C@H](c1ccc(OS(=O)(=O)O)c(OS(=O)(=O)O)c1)O2` (racemic): in data set [1], binding was characterised by a dissociation constant (Kd) of 26.1 µM. In addition, the KD non ionic in data set [4] is 470 µM. For the same compound, the kACT in [19] turned out to be 2770 M⁻¹ s⁻¹.
